Screening data as filed in PubChem.
An excerpt weighted towards active compounds, which were near 3.6% of everything screened.
DNA FID counter-1: displaces DNA intercalator in HCV helicase counter-screen | inhibition, % at 7.9 µM | 290,000 compounds, 0.17% hits | DNA fluorescent intercalator displacement, fluorescence | AID 1845;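 further: 0% = vehicle and 100% = reference compound; higher means more ethidium bromide displaced from hairpin DNA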
EBNA-1 inh: blocks EBNA-1 binding to DNA; EBNA-1 DNA binding, fluorescence polarization; inhibition, % at 14.8 µM; 300,000 compounds, 0.34% hits; in the data active means inhibition above about 28%
ZTA DNA inh: counter-screen for EBNA-1 inhibitors: inhibitors of Epstein-Barr virus ZTA; ZTA-DNA binding, fluorescence polarization; inhibition, % at 11 µM; P03206; 320,000 compounds, 0.15% hits; AID 2234; in the data active means inhibition above about 33%
Target sequence (P03206 whole entry, looked up): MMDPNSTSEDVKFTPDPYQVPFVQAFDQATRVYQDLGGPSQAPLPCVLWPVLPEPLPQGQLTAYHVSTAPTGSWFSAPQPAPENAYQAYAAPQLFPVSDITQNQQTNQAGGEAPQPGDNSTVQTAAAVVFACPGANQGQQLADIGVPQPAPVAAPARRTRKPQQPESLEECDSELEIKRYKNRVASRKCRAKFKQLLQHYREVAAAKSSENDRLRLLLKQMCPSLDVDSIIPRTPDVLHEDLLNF
NS3 helicase inh: blocks Hepatitis C virus NS3 helicase unwinding | NS3 helicase DNA unwinding, Cy5 molecular beacon fluorescence | inhibition, % at 10.9 µM | 290,000 compounds, 0.56% hits | AID 1800;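 active means inhibition above the mean of all tested compounds plus 3 SD, set per campaign, cut at about 35% in these data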;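 further: 0% = DMSO wells and 100% = thioflavine S control wells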
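Measured by: Cy5 fluorescence, 0 and 60 min reads / Assay system: NS3 helicase fragment of HCV / Control set: low DMSO, high thioflavine S at 110 µM / Times: 1 h reaction at 25 °C, ATP-initiated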
GRIN3A LBD mod: modulators (binders) of human NR3A ligand-binding domain; NR3A LBD differential scanning fluorimetry, Tm shift; 0% = protein alone, 100% = glycine-bound protein; Tm shift relative to glycine control, % at 25 µM; 340,000 compounds, 2.5% hits; AID 1259313;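 active means melting temperature shift of at least 10% of the positive control shift, at one fixed dose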
FGF22 binding: FGF22 (human) thermal shift binding; activity (Tm shift, normalised), % at 9.99 µM; 340,000 compounds, 1.5% hits; recombinant FGF22 thermal shift, SYPRO orange fluorescence; percent of sucrose octasulfate shift, DMSO zero; AID 651658; Q9HCT0;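 active means mean Tm shift, scaled 0 neutral to 100 positive control, at about 1.3% or above, every replicate too, limit read from the data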
Target sequence (Q9HCT0 whole entry, looked up): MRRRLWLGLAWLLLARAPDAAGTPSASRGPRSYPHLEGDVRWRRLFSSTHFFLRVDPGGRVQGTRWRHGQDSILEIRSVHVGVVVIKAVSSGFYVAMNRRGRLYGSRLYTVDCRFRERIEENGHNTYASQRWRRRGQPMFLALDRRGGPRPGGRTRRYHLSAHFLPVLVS
NS3 hel confirm: confirmation of Hepatitis C virus NS3 helicase inhibitors. NS3 helicase DNA unwinding, Cy5 molecular beacon fluorescence. inhibition, % at 10.9 µM. shares compounds with NS3 helicase inh. AID 1943. 1,600 compounds, 31% hits;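 active means inhibition above the mean of all tested compounds plus 3 SD, cutoff set per campaign, cut at about 36% in these data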
DNA FID counter-2: intercalator displacement, NS3 helicase counter-screen; inhibition, % at 7.9 µM; DNA fluorescent intercalator displacement, fluorescence; shares compounds with NS3 helicase inh; 1,600 compounds, 4% hits;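 further: 0% = vehicle and 100% = reference compound; higher means more displacement of ethidium bromide from the DNA hairpin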
FID counter DR: DNA intercalator displacement in dose response; fluorescent intercalator displacement from DNA, fluorescence; 120 tested, under 10 active; shares compounds with NS3 helicase inh; IC50, µM; AID 2172; call rule not given here
The depositor's hits bear a star; / = not tested or not shown. Unless noted, no stated cut-off is given here; in the data, active means inhibition above about 37%; inactive means the rest.

SMILES	DNA FID counter-1	EBNA-1 inh	ZTA DNA inh	NS3 helicase inh	GRIN3A LBD mod	FGF22 binding	NS3 hel confirm	DNA FID counter-2	others
CN(CCC#N)C(=O)COC(=O)c1c2c(nc3ccccc13)/C(=C/c1ccco1)CC2	-12	11	-2	77*	-7	/	-1	3
Cc1cc(-c2nc3c4c5c(sc4[nH]c(=O)n3n2)CCC5)c(C)o1	-21	-3	14	41*	3	/	76*	8
COCCN1CCN(Cc2cn(C)nc2-c2ccc(Oc3ccccc3)cc2)CC1	9	0	-4	-28	0	0	/	/
O=C(/C=C1\C(=O)Nc2ccccc21)/C=C1\C(=O)Nc2ccccc21	-8	/	/	54*	-2	0	9	29
COc1cccc(NC(=O)COc2cc(O)c3c(c2)OC(C)(C)CC3=O)c1	-20	5	-5	83*	-5	0	-15	-20
CS(=O)(=O)Nc1ccc2c(c1)[C@@H]1C[C@@H](CC(=O)NCc3ccc(Cl)cc3)O[C@H](CO)[C@@H]1O2	/	/	/	/	/	0	/	/
O=C(O)c1ccccc1C(=O)c1ccc(-c2ccccc2)cc1	-25	22	16	42*	1	0	-20	-12
CCCCNC(=O)c1onc(CSc2ccccc2)c1C(=O)O	-14	6	8	5	2	0	/	/
CO[C@H]1CN(C)C(=O)c2cc(NC(=O)C3CC3)ccc2OC[C@H](C)N(CC2CCOCC2)C[C@H]1C	/	/	/	/	/	0	/	/
C[C@@H]1CN([C@H](C)CO)S(=O)(=O)c2ccc(-c3ccncc3)cc2O[C@@H]1CN(C)C	/	/	/	/	/	0	/	/
Cc1ccc(C)n1N1C(=O)/C(=C\c2ccc(Cl)cc2)SC1=S	-8	-6	11	43*	-3	/	-6	8
O=C(CCc1nc2ccccc2c(=O)[nH]1)Nc1ccc(F)c([N+](=O)[O-])c1	-17	-7	6	52*	-3	1	-11	13
C[C@H](CO)N1C[C@H](C)[C@@H](CN(C)Cc2ccccc2)Oc2ncc(C#CC3(O)CCCC3)cc2C1=O	/	/	/	/	/	0	/	/
C[C@@H]1CN([C@H](C)CO)C(=O)Cc2cc(NC(=O)C3CCCCC3)ccc2O[C@@H]1CN(C)Cc1ccc(Oc2ccccc2)cc1	/	/	/	/	/	0	/	/
C=CCNC(=O)CSc1nnc(-c2ccc(S(=O)(=O)N3CCCC3)cc2)n1C	-23	3	-17	47*	-2	0	-14	5
CCCC(=O)Nc1ccc2c(c1)OC[C@H](C)N(Cc1ccc(F)cc1)C[C@H](C)[C@@H](OC)CN(C)C2=O	/	/	/	/	/	0	/	/
COc1ccc(C(=O)N=c2sc3c(C)ccc(OC)c3n2C)cc1OC	-2	-1	-6	-1	0	0	/	/
CN(Cc1cccs1)C(=O)/C=C/c1ccccc1[N+](=O)[O-]	-2	1	-2	61*	-1	0	-10	9
CCCNC(=O)C[C@H]1CC[C@@H]2[C@H](COC[C@H](O)CN2C(=O)Nc2ccccc2OC)O1	/	/	/	/	/	0	/	/
COc1ccc(NC(=O)CC2C(=O)N(c3ccc(OC)cc3)C(=O)N2C(C)C)cc1 (configuration not stated)	3	5	9	46*	-2	/	-10	-5
COc1cc2c(cc1OC)CN(C(=O)[C@H]1[C@@H]3C(=O)O[C@@H](c4ccccc4)[C@@H](c4ccccc4)N3[C@@H](c3ccccc3OCCO)[C@]13C(=O)Nc1ccc(C#CC4(O)CCCCCC4)cc13)CC2	/	/	/	/	/	0	/	/
Cc1ccc(S(=O)(=O)N(C)C[C@H]2Oc3ccc(NC(=O)CCCN(C)C)cc3CC(=O)N([C@H](C)CO)C[C@H]2C)cc1	/	/	/	/	/	0	/	/
COc1ccc(OC)c2sc(NC(=O)c3ccc(S(=O)(=O)N(C)C)cc3)nc12	1	0	15	41*	-17	0	4	-24
O=C(O)C1CCC(CNCc2ccccc2Cl)CC1 (configuration not stated)	3	-1	-25	0	-13	0	/	/
